Laboratory results reported in ChEMBL document CHEMBL2429814 (J Med Chem, 2013).
Calls of active or inactive are those of the source. The calls are words filed in the database; no cut-off is given here.

Assays:
[1] = target: T1, Metabotropic glutamate receptor 5 (Rattus norvegicus, UniProt P31424); experiment: Positive allosteric modulation of rat mGluR5 stably expressed in CHO cells assessed as calcium mobilization; type: functional, cell-based
[2] = Protein binding in (unknown origin) plasma; type: ADME, cell-free; conditions: read-out: PPB (converted)
[3] = Ratio of drug level in brain to plasma in (unknown origin); type: ADME, cell-free; conditions: brain and plasma; read-out: BPR
[4] = target: T1, Metabotropic glutamate receptor 5; experiment: Positive allosteric modulation of rat mGluR5 stably expressed in HEK293 cells assessed as Ca2+ flux by FLIPR assay; type: functional, cell-based
[5] = target: T2, Metabotropic glutamate receptor 5 (Homo sapiens, UniProt P41594); experiment: Positive allosteric modulation of human mGluR5 stably expressed in HEK293 cells assessed as Ca2+ flux by FLIPR assay
T2 sequence (P41594 whole entry): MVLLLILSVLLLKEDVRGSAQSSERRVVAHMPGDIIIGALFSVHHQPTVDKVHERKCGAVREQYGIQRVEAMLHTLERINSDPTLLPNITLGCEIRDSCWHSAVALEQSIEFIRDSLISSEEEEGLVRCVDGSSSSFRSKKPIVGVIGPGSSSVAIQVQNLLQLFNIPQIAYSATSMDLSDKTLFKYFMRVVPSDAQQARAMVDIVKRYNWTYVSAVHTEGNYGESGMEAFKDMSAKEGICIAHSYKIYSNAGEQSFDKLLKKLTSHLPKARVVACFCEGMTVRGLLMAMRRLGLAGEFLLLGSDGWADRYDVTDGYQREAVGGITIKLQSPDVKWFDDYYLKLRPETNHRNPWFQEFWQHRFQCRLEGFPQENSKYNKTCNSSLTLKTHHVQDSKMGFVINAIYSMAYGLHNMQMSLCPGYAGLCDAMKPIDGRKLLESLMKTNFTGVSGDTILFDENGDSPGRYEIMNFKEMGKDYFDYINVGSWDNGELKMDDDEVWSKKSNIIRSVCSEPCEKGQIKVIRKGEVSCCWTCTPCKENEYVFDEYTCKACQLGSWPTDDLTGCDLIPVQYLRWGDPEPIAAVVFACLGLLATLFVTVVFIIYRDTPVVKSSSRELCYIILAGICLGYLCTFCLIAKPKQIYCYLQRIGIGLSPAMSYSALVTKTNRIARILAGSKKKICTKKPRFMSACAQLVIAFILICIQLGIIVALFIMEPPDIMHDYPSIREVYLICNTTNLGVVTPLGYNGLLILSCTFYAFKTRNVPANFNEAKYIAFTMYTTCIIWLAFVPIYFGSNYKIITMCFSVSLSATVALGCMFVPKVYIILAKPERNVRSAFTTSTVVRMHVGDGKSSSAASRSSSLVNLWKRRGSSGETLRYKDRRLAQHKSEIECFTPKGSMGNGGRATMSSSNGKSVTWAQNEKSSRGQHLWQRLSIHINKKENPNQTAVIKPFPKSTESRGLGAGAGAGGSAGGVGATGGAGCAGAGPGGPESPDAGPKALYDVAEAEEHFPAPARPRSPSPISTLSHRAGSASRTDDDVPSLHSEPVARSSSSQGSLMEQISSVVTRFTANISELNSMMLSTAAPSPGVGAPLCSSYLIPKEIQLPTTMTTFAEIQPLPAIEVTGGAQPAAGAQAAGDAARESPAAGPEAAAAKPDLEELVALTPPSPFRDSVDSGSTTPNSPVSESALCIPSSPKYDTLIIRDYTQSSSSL

[6] = target: T1, Metabotropic glutamate receptor 5; experiment: Positive allosteric modulation of rat mGluR5 stably expressed in HEK293 cells assessed as increase in intracellular calcium level by Fluo-4AM dye-based fluorescence assay; type: functional, cell-based
Method in brief: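 HEK293 cells stably expressing rat mGlu5 (low receptor density line), 15,000 cells/well, grown overnight at 37°C/5% CO2. Loaded with Fluo-4AM for 50 min at 37°C in HBSS with 20 mM HEPES, 2.5 mM probenecid, pH 7.4. Triple add: compound, then EC20 glutamate 140 s later, then EC80 glutamate 60 s later. Calcium fluorescence read over time. Values are means of ≥3 independent experiments run in duplicate or triplicate.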

[7] = Agonist activity at rat mGluR5 T780A mutant stably expressed in HEK293 cells assessed as increase in intracellular calcium level at 1 to 100 uM by Fluo-4AM dye-based fluorescence assay; type: cell-based; conditions: hek293, 100 µM
[8] = target: Metabotropic glutamate receptor 5 (Rattus norvegicus) (UniProt P31424); experiment: Positive allosteric modulation of rat mGluR5 stably expressed in HEK293 cells assessed as increase in intracellular calcium level by Fluo-4AM dye-based fluorescence assay relative to glutamate; type: functional, cell-based
Metabotropic glutamate receptor 5 (Rattus norvegicus), sequence (P31424 21-1203 limits assumed): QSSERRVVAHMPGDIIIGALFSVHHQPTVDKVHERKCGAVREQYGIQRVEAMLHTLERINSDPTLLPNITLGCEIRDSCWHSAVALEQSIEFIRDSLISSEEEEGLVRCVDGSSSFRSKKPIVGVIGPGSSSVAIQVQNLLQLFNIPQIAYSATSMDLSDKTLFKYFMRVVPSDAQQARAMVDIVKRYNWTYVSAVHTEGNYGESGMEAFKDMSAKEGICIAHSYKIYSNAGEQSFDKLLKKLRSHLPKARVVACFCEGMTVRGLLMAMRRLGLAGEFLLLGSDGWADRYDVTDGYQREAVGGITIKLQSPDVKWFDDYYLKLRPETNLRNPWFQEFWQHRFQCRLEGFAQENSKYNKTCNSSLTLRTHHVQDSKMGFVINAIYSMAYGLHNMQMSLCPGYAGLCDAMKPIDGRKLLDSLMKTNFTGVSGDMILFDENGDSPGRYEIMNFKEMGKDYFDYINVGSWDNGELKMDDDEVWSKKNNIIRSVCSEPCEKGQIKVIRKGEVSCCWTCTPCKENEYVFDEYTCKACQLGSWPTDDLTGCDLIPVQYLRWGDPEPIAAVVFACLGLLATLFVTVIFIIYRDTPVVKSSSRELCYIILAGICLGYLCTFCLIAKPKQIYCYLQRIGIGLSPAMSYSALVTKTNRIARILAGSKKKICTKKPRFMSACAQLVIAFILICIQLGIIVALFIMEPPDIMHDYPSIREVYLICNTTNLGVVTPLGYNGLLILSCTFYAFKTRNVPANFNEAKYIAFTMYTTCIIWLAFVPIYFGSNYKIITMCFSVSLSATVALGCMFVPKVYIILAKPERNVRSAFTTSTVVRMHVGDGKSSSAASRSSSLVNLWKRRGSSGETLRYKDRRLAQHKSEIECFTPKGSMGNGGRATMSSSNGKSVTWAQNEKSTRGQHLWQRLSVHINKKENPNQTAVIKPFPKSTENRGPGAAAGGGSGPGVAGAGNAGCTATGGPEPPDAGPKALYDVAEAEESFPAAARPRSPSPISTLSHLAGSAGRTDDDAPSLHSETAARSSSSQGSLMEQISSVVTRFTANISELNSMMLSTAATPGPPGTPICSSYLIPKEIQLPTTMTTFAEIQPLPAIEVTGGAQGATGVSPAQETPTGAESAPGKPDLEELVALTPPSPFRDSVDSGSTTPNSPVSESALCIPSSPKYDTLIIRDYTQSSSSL

[9] = target: Metabotropic glutamate receptor 5 (Rattus norvegicus) (UniProt P31424); experiment: Potentiation of rat mGluR5 receptor stably expressed in HEK293 cells assessed as fold shift in glutamate concentration response curve at 10 uM relative to control; type: cell-based
Method in brief: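 HEK293 cells stably expressing rat mGlu5 were loaded with Fluo-4AM. Compound at 10 µM, or vehicle, was added, and a glutamate concentration-response curve followed 140 s later. The fold leftward shift of the glutamate curve was read from calcium fluorescence. Values are means of three independent experiments in triplicate.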

[10] = Agonist activity at rat mGluR5 W784A mutant stably expressed in HEK293 cells assessed as increase in intracellular calcium level at 1 to 100 uM by Fluo-4AM dye-based fluorescence assay; type: cell-based; conditions: hek293, 100 µM
[11] = target: Metabotropic glutamate receptor 7 (Rattus norvegicus) (UniProt P35400); experiment: Potentiation of rat mGluR7 receptor stably expressed in HEK293-GIRK cells assessed as fold shift in […] concentration response curve at 10 uM by […] relative to control; type: cell-based
Method in brief: (§1)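 HEK293-GIRK cells expressing the rat mGlu subtype were plated at 15,000 cells/well. Compound at 10 µM, or vehicle, was added, then 140 s later a concentration-response curve of glutamate (L-AP4 for mGlu7) in thallium buffer containing 12 mM thallium sulfate. Thallium flux through GIRK channels was read by fluorescence, and the fold shift of the agonist curve was derived.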

[12] = target: Metabotropic glutamate receptor 8 (Rattus norvegicus) (UniProt P70579); experiment: Potentiation of rat mGluR8 receptor stably expressed in HEK293-GIRK cells assessed as fold shift in glutamate concentration response curve at 10 uM by C2+ mobilization assay relative to control; type: cell-based; conditions: in the assay text read “thallium flux assay” for “C2+ mobilization assay”; method in brief: as §1
[13] = target: Metabotropic glutamate receptor 6 (Rattus norvegicus) (UniProt P35349); experiment: Potentiation of rat mGluR6 receptor stably expressed in HEK293-GIRK cells assessed as fold shift in glutamate concentration response curve at 10 uM by C2+ mobilization assay relative to control; type: cell-based; conditions: in the assay text read “thallium flux assay” for “C2+ mobilization assay”; method in brief: as §1
Cytochrome P450 2D6 = Cytochrome P450 2D6 (Homo sapiens, UniProt P10635); experiment: Inhibition of human CYP2D6; type: ADME
Cytochrome P450 2D6, sequence (P10635 whole entry, canonical isoform): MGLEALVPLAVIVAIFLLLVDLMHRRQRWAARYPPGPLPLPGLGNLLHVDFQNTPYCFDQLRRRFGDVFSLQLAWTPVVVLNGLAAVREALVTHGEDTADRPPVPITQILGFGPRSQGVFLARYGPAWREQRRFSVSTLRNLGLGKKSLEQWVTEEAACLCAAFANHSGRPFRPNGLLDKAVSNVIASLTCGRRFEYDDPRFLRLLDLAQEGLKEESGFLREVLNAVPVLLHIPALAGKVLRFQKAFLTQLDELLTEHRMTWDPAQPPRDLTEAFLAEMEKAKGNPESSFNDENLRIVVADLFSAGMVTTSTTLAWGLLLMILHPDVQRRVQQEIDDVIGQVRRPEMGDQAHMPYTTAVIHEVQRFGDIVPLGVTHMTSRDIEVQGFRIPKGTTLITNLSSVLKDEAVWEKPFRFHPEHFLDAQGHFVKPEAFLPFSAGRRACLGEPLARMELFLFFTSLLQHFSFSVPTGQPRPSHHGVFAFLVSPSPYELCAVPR
Method in brief: (§2)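 Inhibition of individual human CYP isoforms (2C9, 2D6, 3A4) measured in human liver microsomes; IC50 values reported.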

Plasma [14] = experiment: Fraction unbound in human plasma by equilibrium dialysis method; type: ADME, cell-free
Method in brief: (§3)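 Plasma protein binding measured by equilibrium dialysis in human or rat plasma; reported as percent unbound.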

[15] = target: Metabotropic glutamate receptor 1 (Rattus norvegicus) (UniProt P23385); experiment: Potentiation of rat mGluR1 receptor stably expressed in HEK293 cells assessed as fold shift in glutamate concentration response curve at 10 uM by […] mobilization assay relative to control; type: cell-based
Method in brief: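 HEK293 cells stably expressing rat mGlu1 were plated at 20,000 cells/well and loaded with Fluo-4AM. Compound at 10 µM final, or vehicle, was added, then a glutamate concentration-response curve 140 s later. Calcium flux was measured as fluorescence increase, and the fold shift of the glutamate curve was derived.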

[16] = target: T1, Metabotropic glutamate receptor 5; experiment: Agonist activity at mGlu5R in CA3 pyramidal neurons Sprague-Dawley rat hippocampus assessed as effect on intervent interval relative to control; type: tissue-based
Method in brief: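 Male Sprague-Dawley rats aged 24–30 days; hippocampal slices equilibrated 5–10 min at 30–32°C in a submersion chamber. Recording electrode in the CA3 pyramidal cell body layer. Compound diluted in DMSO and bath-perfused. Spontaneous epileptiform events recorded as field potentials, with inter-event interval normalized to baseline.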

[17] = target: Metabotropic glutamate receptor 4 (Rattus norvegicus) (UniProt P31423); experiment: Potentiation of rat mGluR4 receptor stably expressed in HEK293-GIRK cells assessed as fold shift in glutamate concentration response curve at 10 uM by C2+ mobilization assay relative to control; type: cell-based; conditions: in the assay text read “thallium flux assay” for “C2+ mobilization assay”; method in brief: as §1
[18] = Agonist activity at rat mGluR5 S808A mutant stably expressed in HEK293 cells assessed as increase in intracellular calcium level at 1 to 100 uM by Fluo-4AM dye-based fluorescence assay; type: cell-based; conditions: hek293, 100 µM
[19] = target: T1, Metabotropic glutamate receptor 5; experiment: Agonist activity at mGlu5R in CA3 pyramidal neurons Sprague-Dawley rat hippocampus assessed as effect on amplitude relative to control; type: tissue-based
[20] = target: T1, Metabotropic glutamate receptor 5; experiment: Agonist activity at mGlu5R in SC-CA1 synapse of Sprague-Dawley rat hippocampus assessed as induction of long-term depression at 10 uM measured 55 mins post compound washout; type: tissue-based
Method in brief: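 Male Sprague-Dawley rats aged 30–40 days; hippocampal slices at 30–32°C. Bipolar stimulation of Schaffer collaterals near the CA3-CA1 border, recording in CA1 stratum radiatum, baseline intensity 50–60% of maximum. Compound in DMSO, bath-perfused. fEPSP slopes averaged over three sequential responses and normalized to the pre-drug baseline.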

Cytochrome P450 1A2 = target: T3, Cytochrome P450 1A2 (Homo sapiens, UniProt P05177); experiment: Inhibition of human CYP1A2; type: ADME
T3 sequence (P05177 whole entry): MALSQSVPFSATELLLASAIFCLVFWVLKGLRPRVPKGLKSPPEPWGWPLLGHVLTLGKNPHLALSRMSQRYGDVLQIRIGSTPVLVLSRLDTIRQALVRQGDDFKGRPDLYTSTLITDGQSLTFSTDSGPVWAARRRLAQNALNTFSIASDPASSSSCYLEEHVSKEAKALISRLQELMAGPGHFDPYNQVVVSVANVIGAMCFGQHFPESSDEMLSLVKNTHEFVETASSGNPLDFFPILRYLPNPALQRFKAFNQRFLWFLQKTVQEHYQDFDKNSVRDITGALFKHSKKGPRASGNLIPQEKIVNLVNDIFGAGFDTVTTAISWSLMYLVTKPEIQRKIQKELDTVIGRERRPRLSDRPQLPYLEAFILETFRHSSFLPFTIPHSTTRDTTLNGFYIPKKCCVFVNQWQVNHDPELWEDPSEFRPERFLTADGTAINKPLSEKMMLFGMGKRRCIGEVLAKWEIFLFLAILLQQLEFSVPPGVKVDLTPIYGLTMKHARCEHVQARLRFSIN
Method in brief: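 Inhibition of the human CYP1A2 isoform measured in human liver microsomes; reported as IC50.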

Cytochrome P450 2C9 = Cytochrome P450 2C9 (Homo sapiens, UniProt P11712); experiment: Inhibition of human CYP2C9; type: ADME; method in brief: as §2
Plasma [21] = experiment: Fraction unbound in rat plasma by equilibrium dialysis method; type: ADME, cell-free; method in brief: as §3
[22] = target: Metabotropic glutamate receptor 2 (Rattus norvegicus) (UniProt P31421); experiment: Potentiation of rat mGluR2 receptor stably expressed in HEK293-GIRK cells assessed as fold shift in glutamate concentration response curve at 10 uM by C2+ mobilization assay relative to control; type: cell-based; conditions: in the assay text read “thallium flux assay” for “C2+ mobilization assay”; method in brief: as §1
Metabotropic glutamate receptor 2 (Rattus norvegicus), sequence (P31421 19-872 limits assumed): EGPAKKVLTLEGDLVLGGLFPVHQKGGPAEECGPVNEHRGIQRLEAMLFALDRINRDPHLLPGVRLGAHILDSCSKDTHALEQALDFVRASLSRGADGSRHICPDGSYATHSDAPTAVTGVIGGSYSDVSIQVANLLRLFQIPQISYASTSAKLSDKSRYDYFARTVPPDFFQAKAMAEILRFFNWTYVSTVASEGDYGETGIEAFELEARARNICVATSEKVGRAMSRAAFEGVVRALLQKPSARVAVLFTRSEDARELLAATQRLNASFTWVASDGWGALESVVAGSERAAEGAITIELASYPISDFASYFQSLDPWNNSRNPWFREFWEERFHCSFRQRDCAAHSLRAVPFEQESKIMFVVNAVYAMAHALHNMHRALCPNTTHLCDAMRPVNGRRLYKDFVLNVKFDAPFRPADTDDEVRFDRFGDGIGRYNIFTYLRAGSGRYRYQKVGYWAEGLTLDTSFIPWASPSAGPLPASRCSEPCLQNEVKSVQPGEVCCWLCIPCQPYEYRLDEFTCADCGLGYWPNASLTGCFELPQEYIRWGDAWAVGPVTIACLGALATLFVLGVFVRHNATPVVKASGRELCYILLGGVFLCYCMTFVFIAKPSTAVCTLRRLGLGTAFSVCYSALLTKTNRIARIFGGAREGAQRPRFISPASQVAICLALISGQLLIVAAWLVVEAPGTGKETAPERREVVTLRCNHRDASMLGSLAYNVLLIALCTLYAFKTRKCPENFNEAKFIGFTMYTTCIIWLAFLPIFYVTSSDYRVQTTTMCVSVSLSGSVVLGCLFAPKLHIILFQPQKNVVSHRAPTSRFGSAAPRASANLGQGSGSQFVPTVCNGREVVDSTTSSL

[23] = target: Metabotropic glutamate receptor 3 (Rattus norvegicus) (UniProt P31422); experiment: Potentiation of rat mGluR3 receptor stably expressed in HEK293-GIRK cells assessed as fold shift in glutamate concentration response curve at 10 uM by C2+ mobilization assay relative to control; type: cell-based; conditions: in the assay text read “thallium flux assay” for “C2+ mobilization assay”; method in brief: as §1
Brain = experiment: Fraction unbound in rat brain; type: ADME, tissue-based
Method in brief: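 Binding to rat brain homogenate used to derive fraction unbound in brain.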

[24] = target: T2, Metabotropic glutamate receptor 5; experiment: Positive allosteric modulation of mGluR5 (unknown origin)

T1 sequence (P31424 whole entry): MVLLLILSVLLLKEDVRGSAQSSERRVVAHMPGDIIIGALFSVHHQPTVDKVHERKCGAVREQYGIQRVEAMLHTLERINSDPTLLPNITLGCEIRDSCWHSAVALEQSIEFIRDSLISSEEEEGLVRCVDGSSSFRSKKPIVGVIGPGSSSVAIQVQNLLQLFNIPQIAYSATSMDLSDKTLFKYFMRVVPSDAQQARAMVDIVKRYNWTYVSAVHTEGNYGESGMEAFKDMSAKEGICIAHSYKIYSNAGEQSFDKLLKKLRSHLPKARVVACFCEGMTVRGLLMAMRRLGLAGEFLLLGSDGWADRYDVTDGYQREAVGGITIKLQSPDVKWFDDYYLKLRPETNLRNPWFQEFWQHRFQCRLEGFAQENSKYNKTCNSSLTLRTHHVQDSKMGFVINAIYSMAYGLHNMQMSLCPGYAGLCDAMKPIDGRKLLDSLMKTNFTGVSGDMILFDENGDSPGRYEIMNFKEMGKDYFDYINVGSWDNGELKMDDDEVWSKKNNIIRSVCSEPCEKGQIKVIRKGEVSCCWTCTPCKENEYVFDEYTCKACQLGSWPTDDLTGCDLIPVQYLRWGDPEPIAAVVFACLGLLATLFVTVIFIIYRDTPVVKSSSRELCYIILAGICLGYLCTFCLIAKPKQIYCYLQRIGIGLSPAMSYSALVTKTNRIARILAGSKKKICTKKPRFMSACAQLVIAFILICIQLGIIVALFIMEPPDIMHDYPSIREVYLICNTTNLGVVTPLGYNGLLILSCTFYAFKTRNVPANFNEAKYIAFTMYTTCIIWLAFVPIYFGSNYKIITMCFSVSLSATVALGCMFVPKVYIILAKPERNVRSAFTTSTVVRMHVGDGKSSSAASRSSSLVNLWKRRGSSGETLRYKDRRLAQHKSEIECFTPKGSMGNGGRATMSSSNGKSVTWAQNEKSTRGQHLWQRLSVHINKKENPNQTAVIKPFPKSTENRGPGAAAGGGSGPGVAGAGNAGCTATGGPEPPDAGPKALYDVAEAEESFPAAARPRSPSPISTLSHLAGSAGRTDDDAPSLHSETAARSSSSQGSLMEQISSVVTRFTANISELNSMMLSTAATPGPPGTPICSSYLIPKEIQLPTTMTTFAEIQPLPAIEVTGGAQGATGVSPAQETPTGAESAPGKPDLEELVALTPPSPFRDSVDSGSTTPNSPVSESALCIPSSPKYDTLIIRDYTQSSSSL

## O=C(NC1CCC1)c1ccc(C#Cc2cccc(F)c2)nc1
[1]
  EC50: 0.039 µM
[2]
  fraction unbound: 0.011
[3]
  Kp: 0.13

## O=C(c1ccc(F)cc1)N1CCC[C@H](c2nc(-c3ccc(F)cc3)no2)C1
[4]
  EC50: 0.055 µM
[5]
  EC50: 0.157 µM

## C[C@@H](NC(=O)c1ccc(C#Cc2ccccn2)cn1)C(C)(C)O
[6]; read-out: EC50
  EC50: 0.0413 µM
[6]; read-out: pEC50 (converted)
  EC50: 0.0933 µM
[7]
  Activity: Not Active
[8]
  Efficacy: 57.5%
[9]
  fold change (FC): 1.7
[10]
  Activity: Active

## CC1(NC(=O)c2ccc(C#Cc3cccc(F)c3)cn2)COC1
[11]
  Activity: inactive
[12]
  Activity: inactive
[13]
  Activity: inactive
Cytochrome P450 2D6
  IC50: > 30 µM
Plasma [14]
  Fu: 3.5%
[15]
  Activity: inactive
[7]
  Activity: Not Active
[16]
  Activity: 127.9%
[8]
  Efficacy: 45.5%
[17]
  Activity: inactive
[18]
  Activity: Active
[19]
  Activity: 101.2%
[20]
  Activity: 100.3%
Cytochrome P450 1A2
  IC50: 5.3 µM
Cytochrome P450 2C9
  IC50: > 30 µM
Plasma [21]
  Fu: 3.6%
[22]
  Activity: inactive
[23]
  Activity: inactive
Brain
  Fu: 1.6%

## Fc1cccc(/C=N/N=C/c2cccc(F)c2)c1
[24]
  EC50: 2.6 µM
